Experimental data taken from ChEMBL document CHEMBL5252676, “Dimeric polyphenols to pave the way for new antimalarial drugs” (RSC Med Chem, 2023).
Converted amounts (≈) assume the structure as drawn. “And” between values parts separate entries of the source, which are not always exact repeats. Equal entries are not always repeated. The source made the active and inactive calls. No cut-off for these calls is given here.

How the values were obtained:
[1] = Hemolytic activity in RBC (unknown origin) assessed as hemolysis at 100 ug/ml incubated for 1 hrs by absorbance based microplate reader analysis relative to control; format: toxicity, cell-based, Erythrocyte; settings: red blood cells, at 100 µg/mL, read-out: Activity
Procedure, shortened: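 Human A⁺/O⁺ RBC, 10% v/v in PBS, exposed to compound at 100 μg mL⁻¹ final (DMSO < 1%), in duplicate, stirred 1 h at RT. Centrifuged, supernatant OD₅₅₀ read. % lysis = (sample − PBS)/(1% Triton X-100 − PBS) × 100.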

Plasmodium berghei [2] = experiment: Antiplasmodial activity against Plasmodium berghei NK173 infected in Swiss CD-1 mouse model of malaria assessed as reduction in parasitaemia at 25 mg/kg, po measured after 7 days by giemsa staining based microscopic analysis; format: functional, organism-based; settings: time 7.0 day
Procedure, shortened: (§1)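 Peters' 4-day suppressive test: female Swiss CD1 mice (10 weeks, 25 ± 2 g), six per group, infected i.p. with P. berghei NK173-parasitized RBC at D1. Dosing 2–3 h post-infection, then daily for 3 days, in 7% Tween 80/3% EtOH in saline. Giemsa thin tail-blood smears (≥500 erythrocytes) at D4 (2 h post-dose) and D7. Inhibition is taken versus vehicle controls.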

Plasmodium berghei [3] = experiment: Antiplasmodial activity against Plasmodium berghei NK173 infected in Swiss CD-1 mouse model of malaria assessed as reduction in parasitaemia at 4 mg/kg, ip measured after 7 days by giemsa staining based microscopic analysis; format: functional, organism-based; settings: time 7.0 day; procedure, shortened: as §1
[4] = Selectivity index, ratio of IC50 for cytotoxicity against HUVEC cells to IC50 for antiplasmodial activity against chloroquine-sensitive Plasmodium falciparum 3D7; format: toxicity, cell-based; settings: human, read-out: Ratio IC50
[5] = Aqueous solubility of compound assessed as Cmax incubated for 3 days by UV spectrophotometer based shake-flask method; format: physicochemical; settings: water (aqueous); time 3 day; read-out: Cmax
Procedure, shortened: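 Shake-flask: excess solid stirred overnight in MilliQ water at RT (~25 °C), filtered 0.45 μm, diluted, absorbance read at the λmax from a UV scan. Quantified against a 3-point calibration curve (R² > 0.95). Fresh saturated solutions were made on 3 consecutive days.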

Plasmodium falciparum [6] = experiment: Antiplasmodial activity against chloroquine-sensitive Plasmodium falciparum 3D7 assessed as intraerythrocytic growth inhibition; format: functional, organism-based
Procedure, shortened: (§2)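 Asexual intraerythrocytic P. falciparum cultured at 37 °C in RPMI with glucose, hypoxanthine, gentamycin and 10% pooled human A+/O+ serum. DMSO stocks of 5–10 mg mL⁻¹ diluted in RPMI, final DMSO at most 1%. Eight two-fold dilutions tested in three consecutive assays. Growth read as Plasmodium lactate dehydrogenase activity at 650 nm against parasitized RBC (100%) and free RBC (0%). IC50 in triplicate; artemisinin and quinine as controls.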

Plasmodium falciparum [7] = experiment: Antiplasmodial activity against Plasmodium falciparum 3D7 assessed as inhibition of parasite reduction by giemsa staining based analysis; format: functional, organism-based
Procedure, shortened: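 3D7 cultures were exposed to compound for 48 h. Parasitaemia was then scored by microscopy as a visual check of parasite burden.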

[8] = Cytotoxicity against HUVEC cells assessed as inhibition of cell growth incubated for 48 hrs by fluorescence based assay; format: toxicity; settings: human
Procedure, shortened: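 HUVEC in EGM-2, at most 10 passages, seeded at 2.5 × 10⁴ cells/well and grown 24 h at 37 °C. Six 2-fold concentrations in triplicate (DMSO max 0.5%) for 48 h. PrestoBlue for 2–3 h, fluorescence 560–590 nm, growth compared with untreated cells. n = 3 separate tests.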

[9] = Toxicity in mouse at 200 mg/kg, po administered 2 hrs once for 6 hrs and measured for 24 hrs; format: organism-based; settings: in vivo
Procedure, shortened: (§3)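 Two mice per route (i.p. or p.o.) received 4 increasing doses over 6 h (every 2 h) in Tween 80/EtOH/saline (7/3/90), then were followed for 24 h for health or behavioural problems. Maximal dose is set as 50% of the cumulative dose giving toxicity.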

Plasmodium falciparum [10] = experiment: Antiplasmodial activity against chloroquine-resistant Plasmodium falciparum FcB1 assessed as intraerythrocytic growth inhibition; format: functional, organism-based; procedure, shortened: as §2
[11] = Toxicity in zebrafish embryos assessed as survival at highest concentration measured for 3 days relative to control; design: species or system Danio rerio; settings: in vivo, time 3 day, read-out: Activity
Procedure, shortened: (§4)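 Zebrafish embryos were synchronized 24 h after collection and kept at 28 °C with chorion intact, 20 per condition in duplicate. They were exposed to 100, 50, 25 or 10 μg mL⁻¹ from 100 mg mL⁻¹ DMSO stocks (final DMSO under 0.1%), with medium renewed daily for 3 days. Aspect, hatching and mortality were followed to 96 hpf against 30 control embryos in water with 0.1% DMSO.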

[12] = Toxicity in zebrafish embryos assessed as reduction in brain size at 10 to 100 ug/ml measured for 3 days; format: tissue-based, Danio rerio; settings: in vivo, 72 h, dose 10-100 µg/ml, time 3 day
Plasmodium berghei [13] = experiment: Antiplasmodial activity against Plasmodium berghei NK173 infected in Swiss CD-1 mouse model of malaria assessed as reduction in parasitaemia at 50 mg/kg, ip measured after 4 days by giemsa staining based microscopic analysis relative to control; format: functional; design: scale not given: the % may be the effect or the level left; settings: time 4 day; procedure, shortened: as §1
[14] = Toxicity in zebrafish embryos assessed as egg hatching at 10 to 100 ug/ml measured for 72 hrs relative to control; format: tissue-based, Danio rerio; settings: in vivo, at 10 to 100 µg/mL, dose 10-100 µg/ml
Plasmodium berghei [15] = experiment: Antiplasmodial activity against Plasmodium berghei NK173 infected in Swiss CD-1 mouse model of malaria assessed as reduction in parasitaemia at 50 mg/kg, po measured after 4 days by giemsa staining based microscopic analysis relative to control; format: functional; design: scale not given: the % may be the effect or the level left; settings: time 4 day; procedure, shortened: as §1
[16] = Toxicity in zebrafish embryo assessed as survival at 10 to 100 ug/ml measured 24 hrs post fertilization relative to control; design: species or system Danio rerio; settings: in vivo, at 10 to 100 µg/mL, dose 10-100 µg/ml, read-out: Activity; procedure, shortened: as §4
[17] = Toxicity in zebrafish embryo assessed as developmental defects at 10 to 100 ug/ml measured 24 hrs post fertilization; design: species or system Danio rerio; settings: in vivo, dose 10-100 µg/ml
[18] = Toxicity in zebrafish embryos assessed as modified heart rate at 10 to 100 ug/ml measured for 3 days; design: species or system Danio rerio; settings: in vivo, 72 h, dose 10-100 µg/ml, time 3 day
Plasmodium falciparum [19] = experiment: Antiplasmodial activity against multidrug-resistant Plasmodium falciparum W2 assessed as intraerythrocytic growth inhibition; format: functional, organism-based; procedure, shortened: as §2
[20] = Toxicity in mouse at 150 mg/kg, ip administered 2 hrs once for 6 hrs and measured for 24 hrs; format: organism-based; settings: in vivo; procedure, shortened: as §3
[21] = Toxicity in zebrafish embryos assessed as brain misshape at 10 to 100 ug/ml measured for 3 days; format: tissue-based, Danio rerio; settings: in vivo, 72 h, dose 10-100 µg/ml, time 3 day
[22] = Cytotoxicity against HUVEC confluent cells assessed as inhibition of cell growth incubated for 48 hrs by fluorescence based assay; format: toxicity; settings: human
Procedure, shortened: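 Confluent HUVEC: plates seeded 3 days before treatment, then exposed to six 2-fold concentrations for 48 h. PrestoBlue fluorescence read-out (560–590 nm), compared with untreated cells.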

[23] = tested on: Plasmodium vinckei petteri; experiment: Antiplasmodial activity against Plasmodium vinckei petteri infected in Swiss mouse model assessed as inhibition of parasite growth administered intraperitoneally for 4 days; format: functional; settings: 96 h, route ip, time 4 day
Plasmodium falciparum [24] = experiment: Antiplasmodial activity against Plasmodium falciparum 3D7 assessed as inhibition of parasite reduction by Plasmodium lactate dehydrogenase activity
[25] = Oral bioavailability in human; format: ADME, organism-based; settings: in vivo
[26] = tested on: Plasmodium vinckei petteri; experiment: Antiplasmodial activity against Plasmodium vinckei petteri infected in Swiss mouse model assessed as inhibition of parasite growth administered orally for 4 days; format: functional; settings: 96 h, route po, time 4 day
[27] = tested on: Plasmodium vinckei petteri; experiment: Antiplasmodial activity against Plasmodium vinckei petteri infected in Swiss mouse model assessed as inhibition of parasite growth at 50 to 100 mg/kg,ip administered for 4 days relative to control; format: functional; design: scale not given: the % may be the effect or the level left; settings: dose 50-100 mg/kg, time 4 day
Plasmodium berghei [28] = experiment: Antiplasmodial activity against Plasmodium berghei NK173 infected in Swiss CD-1 mouse model of malaria assessed as reduction in parasitaemia at 50 mg/kg, po measured after 7 days by giemsa staining based microscopic analysis; format: functional, organism-based; settings: time 7.0 day; procedure, shortened: as §1
[29] = tested on: Plasmodium vinckei petteri; experiment: Antiplasmodial activity against Plasmodium vinckei petteri infected in Swiss mouse model assessed as reduction in parasitaemia at 50 mg/kg, ip administered for 4 days; design: scale not given: the % may be the effect or the level left; settings: time 4 day
[30] = Selectivity index, ratio of IC50 for antiplasmodial activity against chloroquine-resistant Plasmodium falciparum FcB1 to IC50 for antiplasmodial activity against multidrug-resistant Plasmodium falciparum W2; format: functional
[31] = Toxicity in zebrafish embryo assessed as egg hatching at 100 ug/ml measured for 72 hrs relative to control; format: tissue-based, Danio rerio; settings: in vivo, at 100 µg/mL
[32] = Selectivity index, ratio of IC50 for antiplasmodial activity against chloroquine-resistant Plasmodium falciparum FcB1 to IC50 for antiplasmodial activity against chloroquine-sensitive Plasmodium falciparum 3D7; format: functional
[33] = Toxicity in zebrafish embryos assessed as reduction in egg hatching measured for 72 hrs; design: species or system Danio rerio; settings: in vivo, dose 10-100 µg/ml
[34] = Toxicity in zebrafish embryos assessed as reduction in egg hatching at 10 to 100 ug/ml measured 5 days post fertilization; design: species or system Danio rerio; settings: in vivo, 120 h, dose 10-100 µg/ml, time 5 day

SMILES: CCN(CC)CCCC(C)Nc1ccnc2cc(Cl)ccc12 (stereo not drawn) [CHLOROQUINE]
- hemolysis at 1 h, 100 ug/ml [1]: < 1%
- Activity (Plasmodium berghei [2]): inactive
- Activity (Plasmodium berghei [3]): inactive

SMILES: O=C(O)c1cc(O)c(O)c(O)c1 [GALLIC ACID]
- hemolysis at 1 h, 100 ug/ml [1]: < 1%
- selectivity ratio [4]: > 4
- solubility thermodynamic at 72 h [5]: 70000 µM (≈ 11900 µg/mL)
- IC50 (Plasmodium falciparum [6]): 68 µM
- IC50 (Plasmodium falciparum [7]): > 10 µM and 68 µM
- IC50 at 48 h [8]: > 294 µM

SMILES: O=C(OCCCOC(=O)c1cc(O)c(O)c(O)c1)c1cc(O)c(O)c(O)c1
- hemolysis at 1 h, 100 ug/ml [1]: < 1%
- Activity [9]: Non-Toxic
- IC50 (Plasmodium falciparum [10]): 3.2 µM
- selectivity ratio [4]: > 23
- solubility thermodynamic at 72 h [5]: 2700 µM (≈ 1030 µg/mL)
- survival at 72 h [11]: > 90%
- Activity [12]: Non-Toxic
- Activity (Plasmodium berghei [13]): 26%
- Activity [14]: 100%
- Activity (Plasmodium berghei [15]): 5%
- survival at 24 h [16]: > 95%
- Activity [17]: Non-Toxic
- IC50 (Plasmodium falciparum [6]): 5.8 µM
- Activity [18]: Non-Toxic
- IC50 at 48 h [8]: > 132 µM
- IC50 (Plasmodium falciparum [19]): 4.1 µM
- Activity [20]: Non-Toxic
- Activity [21]: Non-Toxic

SMILES: O=C(OCCCOC(=O)c1cc(O)c(OCc2ccccc2)c(O)c1)c1cc(O)c(OCc2ccccc2)c(O)c1
- hemolysis at 1 h, 100 ug/ml [1]: < 1%
- IC50 (Plasmodium falciparum [10]): 1.7 µM
- selectivity ratio [4]: 8
- solubility thermodynamic at 72 h [5]: 26 µM (≈ 14.6 µg/mL)
- survival at 72 h [11]: > 90%
- Activity [12]: Non-Toxic
- Activity [14]: 100%
- survival at 24 h [16]: > 95%
- IC50 at 48 h [22]: 12.1 µM
- Activity [17]: Non-Toxic
- IC50 (Plasmodium falciparum [6]): 1.8 µM
- Activity [18]: Non-Toxic
- IC50 at 48 h [8]: 14 µM
- IC50 (Plasmodium falciparum [19]): 1.9 µM
- Activity [21]: Non-Toxic

SMILES: O=c1oc2c(O)c(O)cc3c(=O)oc4c(O)c(O)cc1c4c23 [ELLAGIC ACID]
- ED50 [23]: < 1 mg/kg
- hemolysis at 1 h, 100 ug/ml [1]: < 1%
- IC50 (Plasmodium falciparum [10]): 7.5 µM
- selectivity ratio [4]: > 59
- IC50 (Plasmodium falciparum [24]): 2.8 µM
- bioavailability [25]: 1%
- solubility thermodynamic at 72 h [5]: 18 µM (≈ 5.44 µg/mL)
- ED50 [26]: > 100 mg/kg
- IC50 (Plasmodium falciparum [6]): 2.8 µM
- Activity [27]: 100%
- Activity (Plasmodium berghei [28]): inactive
- IC50 at 48 h [8]: > 165 µM
- Activity [29]: 100%
- IC50 (Plasmodium falciparum [19]): 8.9 µM

SMILES: O=C(NCCCNC(=O)c1cc(O)c(O)c(O)c1)c1cc(O)c(O)c(O)c1
- hemolysis at 1 h, 100 ug/ml [1]: < 1%
- Ratio IC50 [30]: 2
- Activity [9]: Non-Toxic
- Activity [31]: 20%
- IC50 (Plasmodium falciparum [10]): 26 µM
- selectivity ratio [4]: 28
- Ratio IC50 [32]: 2
- solubility thermodynamic at 72 h [5]: 610 µM (≈ 231 µg/mL)
- survival at 72 h [11]: > 90%
- Activity [12]: Non-Toxic
- Activity (Plasmodium berghei [13]): 66%
- Activity (Plasmodium berghei [15]): 54%
- survival at 24 h [16]: > 95%
- Activity [17]: Non-Toxic
- IC50 (Plasmodium falciparum [6]): 9.9 µM
- Activity [18]: Non-Toxic
- Activity [33]: Dose-Dependent Effect
- IC50 at 48 h [8]: 130 µM
- IC50 (Plasmodium falciparum [19]): 12 µM
- Activity [34]: Toxic
- Activity [20]: Non-Toxic
- Activity [21]: Non-Toxic
